Measurements taken from ChEMBL document CHEMBL1134368, “Alpha(2) adrenoceptor agonists as potential analgesic agents. 3. Imidazolylmethylthiophenes” (J Med Chem, 2001).
Calls of active or inactive are those of the source. No cut-off for these calls is given here.

What was measured:
[1] = tested on: Rattus norvegicus; test: In vivo antinociceptive activity was determined using in rat abdominal irritant test (RAIT) assay; type: functional; conditions: Abdomen
[2] = organism: Rattus norvegicus; test: QT interval was determined during cardiovascular test in normotensive male albino Long-Evans rat; delta QT; type: functional, Heart
[3] = tested on: Mus musculus; test: In vivo antinociceptive activity was determined by mouse abdominal irritant test (MAIT) in male pathogen free albino CD-1 mice; type: functional, Abdomen; parameters: concentration or dose not given beside the values
Summary of the method: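 Mice were dosed orally by gavage at several doses, with vehicle controls. Acetylcholine bromide was given at 5.5 mg/kg ip at set intervals later, and writhing was observed. Percent antinociception was calculated per dose from responders per group. ED50 and 95% confidence limits came from Litchfield-Wilcoxon probit analysis with a chi-square linearity test.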

[4] = organism: Rattus norvegicus; test: QT interval was determined during cardiovascular test in normotensive male albino Long-Evans rat; type: functional, Heart; parameters: concentration or dose not given beside the values
[5] = tested on: Rattus norvegicus; test: In vivo antinociceptive activity was determined using in Rat abdominal irritant test(RAIT) assay; IA=inactive; type: functional, organism-based; conditions: Abdomen
[6] = molecular target: Adrenergic receptor alpha-2 (Rattus norvegicus) (UniProt P22086+P19328+P22909); test: compounds were tested for agonistic activity in Alpha2 Adrenoceptor in Rat abdominal irritant test (RAIT); type: functional; conditions: Abdomen
Adrenergic receptor alpha-2 (Rattus norvegicus), sequence (P19328 whole entry, looked up, one chain of several): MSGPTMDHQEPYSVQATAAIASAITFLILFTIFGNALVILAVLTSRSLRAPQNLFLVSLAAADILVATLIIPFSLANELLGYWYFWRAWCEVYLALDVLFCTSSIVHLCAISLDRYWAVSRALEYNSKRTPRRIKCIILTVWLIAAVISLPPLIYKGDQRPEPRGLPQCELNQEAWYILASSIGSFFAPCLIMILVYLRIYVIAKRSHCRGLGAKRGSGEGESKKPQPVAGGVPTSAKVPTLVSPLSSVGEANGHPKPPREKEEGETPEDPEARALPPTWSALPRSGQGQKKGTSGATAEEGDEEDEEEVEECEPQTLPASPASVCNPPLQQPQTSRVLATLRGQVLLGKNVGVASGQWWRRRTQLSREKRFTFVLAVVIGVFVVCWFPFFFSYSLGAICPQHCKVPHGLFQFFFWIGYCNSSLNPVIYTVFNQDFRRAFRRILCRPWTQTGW
Adrenergic receptor alpha-2 (Rattus norvegicus), sequence (P22909 whole entry, looked up, one chain of several): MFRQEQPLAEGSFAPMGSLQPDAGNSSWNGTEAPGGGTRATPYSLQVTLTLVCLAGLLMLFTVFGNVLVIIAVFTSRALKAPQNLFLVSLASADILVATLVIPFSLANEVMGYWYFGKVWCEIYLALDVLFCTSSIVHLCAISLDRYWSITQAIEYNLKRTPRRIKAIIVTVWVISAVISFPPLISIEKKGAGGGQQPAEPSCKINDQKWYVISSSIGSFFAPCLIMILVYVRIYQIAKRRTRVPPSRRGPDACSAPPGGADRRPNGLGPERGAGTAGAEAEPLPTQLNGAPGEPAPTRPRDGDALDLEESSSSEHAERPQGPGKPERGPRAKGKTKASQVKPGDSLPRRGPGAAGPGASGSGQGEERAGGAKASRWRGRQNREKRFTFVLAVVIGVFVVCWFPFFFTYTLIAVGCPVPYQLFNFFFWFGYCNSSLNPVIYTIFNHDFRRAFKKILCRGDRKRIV

[7] = tested on: Mus musculus; test: In vivo antinociceptive activity was determined by Mouse abdominal irritant test (MAIT)in male pathogen free albino CD-1 mice at 30 mg/kg; type: functional; conditions: Abdomen
Summary of the method: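 Compound or vehicle was given to mice by oral gavage at 30 mg/kg. After set intervals, acetylcholine bromide was injected at 5.5 mg/kg ip. Percent inhibition was the percentage of responders per group.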

[8] = molecular target: T1, Alpha-2C adrenergic receptor (Rattus norvegicus, UniProt P22086); test: In vitro binding affinity against alpha-2C adrenergic receptor of male Wistar rat
T1 sequence (P22086 whole entry): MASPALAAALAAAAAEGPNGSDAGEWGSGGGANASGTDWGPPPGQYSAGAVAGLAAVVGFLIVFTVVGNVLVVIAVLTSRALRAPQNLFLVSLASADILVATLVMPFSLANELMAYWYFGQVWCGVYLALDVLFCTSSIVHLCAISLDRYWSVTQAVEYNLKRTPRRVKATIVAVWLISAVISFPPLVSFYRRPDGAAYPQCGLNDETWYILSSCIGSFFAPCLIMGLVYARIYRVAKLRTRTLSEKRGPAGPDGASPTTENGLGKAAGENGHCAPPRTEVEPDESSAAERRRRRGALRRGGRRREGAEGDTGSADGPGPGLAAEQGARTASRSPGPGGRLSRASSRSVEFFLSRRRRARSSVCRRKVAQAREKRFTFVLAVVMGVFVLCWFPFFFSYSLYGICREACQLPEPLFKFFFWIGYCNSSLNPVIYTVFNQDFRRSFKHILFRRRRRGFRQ

[9] = organism: Rattus norvegicus; test: QT interval was determined during cardiovascular test in normotensive male albino Long-Evans rat;delta QT; type: functional, Heart

SMILES | ED50 [1] | Inhibition [3] | also measured
Cc1ccsc1C(C)c1c[nH]cn1 (single isomer, unassigned; (+)) | 1.18 mg/kg |  | Activity [2]: 24%
O=C(O)/C=C/C(=O)O.c1nc(Cc2ccsc2)c[nH]1 | 0.97 mg/kg | 100% | 
CCc1sccc1Cc1c[nH]cn1.O=C(O)/C=C/C(=O)O | 0.27 mg/kg | 100% | Activity [4]: 28%
Brc1csc(Cc2c[nH]cn2)c1Br.Cl | 7.1 mg/kg | 93% | 
CC(c1c[nH]cn1)c1scc(Br)c1Br.O=C(O)/C=C/C(=O)O (stereo not given) |  | 80% | 
Cl.c1ccc2sc(Cc3c[nH]cn3)cc2c1 |  | 20% | 
Clc1cc(Cc2c[nH]cn2)c(Cl)s1.O=C(O)/C=C/C(=O)O | 3.2 mg/kg | 100% | 
CC(c1c[nH]cn1)c1cscc1Br.O=C(O)/C=C/C(=O)O (stereo not given) | 0.31 mg/kg | 100% | 
Cc1sccc1C(C)c1c[nH]cn1.O=C(O)/C=C/C(=O)O (stereo not given) | 1.6 mg/kg | 100% | 
Cc1cccc([C@H](C)c2c[nH]cn2)c1C [DEXMEDETOMIDINE] | 0.12 mg/kg |  | 
Cc1csc(C(C)c2c[nH]cn2)c1C (stereo not given) |  |  | IA [5]: inactive
Cc1ccsc1C1(c2c[nH]cn2)CC1.O=C(O)/C=C/C(=O)O |  | 40% | 
Cc1cc(Cc2c[nH]cn2)c(C)s1.O=C(O)/C=C/C(=O)O | 0.9 mg/kg | 100% | 
CC(c1c[nH]cn1)c1sccc1Br.Cl (stereo not given) | 0.97 mg/kg | 100% | 
COC(c1c[nH]cn1)c1cscc1C.O=C(O)/C=C/C(=O)O (stereo not given) | 4.4 mg/kg | 100% | 
Cc1cscc1C(C)c1c[nH]cn1.O=C(O)/C=C/C(=O)O (stereo not given) | 0.27 mg/kg | 100% | 
Cc1cscc1Cc1c[nH]cn1.O=C(O)/C=C/C(=O)O | 0.35 mg/kg | 100% | Activity [4]: 34%
Cc1sccc1Cc1c[nH]cn1.O=C(O)/C=C/C(=O)O | 0.89 mg/kg | 100% | 
Cc1ccsc1C(C)c1c[nH]cn1.Cl (stereo not given) | 2.2 mg/kg | 100% | 
Cc1csc(C)c1Cc1c[nH]cn1.O=C(O)/C=C/C(=O)O |  | 100% | 

SMILES | ED50 [1] | Inhibition [3] | also measured
Brc1sccc1Cc1c[nH]cn1.O=C(O)/C=C/C(=O)O |  | 100% | ED50 [6]: 1.1 mg/kg
COC(c1c[nH]cn1)c1cscc1Br.O=C(O)/C=C/C(=O)O (stereo not given) | 3.6 mg/kg | 100% | 
Cc1ccc(Cc2c[nH]cn2)s1 |  |  | inhibition in vivo at 30 mg/kg [7]: 33%
CCC(c1c[nH]cn1)c1sccc1C.O=C(O)/C=C/C(=O)O (stereo not given) |  | 100% | IA [5]: inactive
O=C(O)/C=C/C(=O)O.c1ccc2c(Cc3c[nH]cn3)csc2c1 | 0.44 mg/kg | 0.441% | 
Brc1ccsc1Cc1c[nH]cn1.Cl | 2 mg/kg |  | inhibition in vivo at 30 mg/kg [7]: 100%
Cl.c1nc(Cc2cc3c(s2)CCCC3)c[nH]1 |  | 7% | 
CCc1cscc1Cc1c[nH]cn1.O=C(O)/C=C/C(=O)O | 0.32 mg/kg | 100% | Activity [4]: 48%
Brc1csc(Cc2c[nH]cn2)c1.Cl | 5.2 mg/kg | 80% | Ki [8]: 1.4 nM
Cc1csc(Cc2c[nH]cn2)c1C.Cl | 4.7 mg/kg |  | inhibition in vivo at 30 mg/kg [7]: 100%
CCc1cc(Cc2c[nH]cn2)c(CC)s1.O=C(O)/C=C/C(=O)O | 0.31 mg/kg | 100% | 
CCC(c1c[nH]cn1)c1cscc1C.O=C(O)/C=C/C(=O)O (stereo not given) | 2.6 mg/kg | 100% | 
CCc1cscc1C(C)c1c[nH]cn1.O=C(O)/C=C/C(=O)O (stereo not given) | 0.48 mg/kg | 100% | Activity [4]: 32%
c1csc(Cc2c[nH]cn2)c1 |  |  | inhibition in vivo at 30 mg/kg [7]: 60%
CC(c1c[nH]cn1)c1cscc1Br (stereo not given) |  |  | Activity [2]: 20%
Cc1ccsc1Cc1c[nH]cn1.Cl | 0.87 mg/kg |  | inhibition in vivo at 30 mg/kg [7]: 100%; Activity [2]: 22%
CC(c1c[nH]cn1)c1sccc1Br (stereo not given) | 0.97 mg/kg |  | Activity [9]: 23%
Brc1cscc1Cc1c[nH]cn1.O=C(O)/C=C/C(=O)O | 0.38 mg/kg | 100% | Activity [4]: 11%
CC(C)c1cc(Cc2c[nH]cn2)c(C(C)C)s1.O=C(O)/C=C/C(=O)O |  | 40% | 
COC(c1c[nH]cn1)c1sccc1Br.O=C(O)/C=C/C(=O)O (stereo not given) |  | 53% | 
